According to ChEMBL document CHEMBL4818997, “Synthesis and structure-activity studies of novel anhydrohexitol-based Leucyl-tRNA synthetase inhibitors” (Eur J Med Chem, 2021):
Activity calls are given as the source filed them. The rule behind the calls is not given here.

Experiments:
[1] = system: Escherichia coli; assay: Antibacterial activity against Escherichia coli ATCC8739 at 64 uM measured after 17 hrs by resazurin based flourimetric assay; assay type: functional, organism-based
Summary of the method: (§1)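 Bacteria grown in Mueller Hinton broth at 37 °C, inoculum 5×10^3 CFU/ml. […] After 17 h, resazurin was added for 1/2 h and fluorescence read (ex 550/em 590 nm). Results are % growth reduction versus untreated and medium-only wells.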

[2] = system: Staphylococcus aureus; assay: Antibacterial activity against Staphylococcus aureus ATCC6538 at 64 uM measured after 17 hrs by resazurin based flourimetric assay; assay type: functional, organism-based; summary of the method: as §1
[3] = target: Leucine--tRNA ligase (Escherichia coli (strain K12), UniProt P07813); assay: Inhibition of recombinant Escherichia coli LeuRS assessed as inhibition of 14C-radiolabelled leucine transfer to tRNA leucine preincubated for 10 mins followed by addition of ATP and measured after 4 mins by Scintillation counting method; conditions: read-out: Ki(app)
[4] = system: Mycobacterium tuberculosis; assay: Antibacterial activity against Mycobacterium tuberculosis H37Ra […] assessed as inhibition of bacterial growth at 128 uM measured after 17 hrs by resazurin based flourimetric assay; assay type: functional
Summary of the method: (§2)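 M. tuberculosis H37Ra cultured in 7H9 + 10% OADC at 37 °C. Compounds serially pre-diluted 2-fold in DMSO, then diluted in water, final DMSO <1%, top concentration 128 µM. Inoculum 5×10^3 CFU/ml. After 17 h, resazurin added, 1/2 h at 37 °C, fluorescence read (ex 550/em 590 nm). Growth expressed as % reduction versus untreated and medium controls; IC50 derived.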

[5] = system: Candida albicans; assay: Antifungal activity against Candida albicans at 64 uM measured after 17 hrs by resazurin based flourimetric assay; assay type: functional, organism-based
Summary of the method: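 Compounds were 4-fold serially diluted in RPMI with 1% DMSO background, from 64.0 µM down to 3.9×10^-3 µM. Miconazole 0.25 µM served as positive control.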

[6] = system: Mycobacterium tuberculosis; assay: Antibacterial activity against Mycobacterium tuberculosis H37Ra […] assessed as inhibition of bacterial growth measured after 17 hrs by resazurin based flourimetric assay; assay type: functional, organism-based; summary of the method: as §2
[7] = system: Staphylococcus aureus; assay: Antibacterial activity against Staphylococcus aureus ATCC6538 assessed as inhibition of bacterial growth measured after 17 hrs by resazurin based flourimetric assay; assay type: functional, organism-based; conditions: ATCC6538, 17 h; summary of the method: as §1
[8] = system: Escherichia coli; assay: Antibacterial activity against Escherichia coli ATCC8739 assessed as inhibition of bacterial growth measured after 17 hrs by resazurin based flourimetric assay; assay type: functional, organism-based; conditions: ATCC8739, ATCC 8739, 17 h; summary of the method: as §1

Chain of Leucine--tRNA ligase (P07813 whole entry): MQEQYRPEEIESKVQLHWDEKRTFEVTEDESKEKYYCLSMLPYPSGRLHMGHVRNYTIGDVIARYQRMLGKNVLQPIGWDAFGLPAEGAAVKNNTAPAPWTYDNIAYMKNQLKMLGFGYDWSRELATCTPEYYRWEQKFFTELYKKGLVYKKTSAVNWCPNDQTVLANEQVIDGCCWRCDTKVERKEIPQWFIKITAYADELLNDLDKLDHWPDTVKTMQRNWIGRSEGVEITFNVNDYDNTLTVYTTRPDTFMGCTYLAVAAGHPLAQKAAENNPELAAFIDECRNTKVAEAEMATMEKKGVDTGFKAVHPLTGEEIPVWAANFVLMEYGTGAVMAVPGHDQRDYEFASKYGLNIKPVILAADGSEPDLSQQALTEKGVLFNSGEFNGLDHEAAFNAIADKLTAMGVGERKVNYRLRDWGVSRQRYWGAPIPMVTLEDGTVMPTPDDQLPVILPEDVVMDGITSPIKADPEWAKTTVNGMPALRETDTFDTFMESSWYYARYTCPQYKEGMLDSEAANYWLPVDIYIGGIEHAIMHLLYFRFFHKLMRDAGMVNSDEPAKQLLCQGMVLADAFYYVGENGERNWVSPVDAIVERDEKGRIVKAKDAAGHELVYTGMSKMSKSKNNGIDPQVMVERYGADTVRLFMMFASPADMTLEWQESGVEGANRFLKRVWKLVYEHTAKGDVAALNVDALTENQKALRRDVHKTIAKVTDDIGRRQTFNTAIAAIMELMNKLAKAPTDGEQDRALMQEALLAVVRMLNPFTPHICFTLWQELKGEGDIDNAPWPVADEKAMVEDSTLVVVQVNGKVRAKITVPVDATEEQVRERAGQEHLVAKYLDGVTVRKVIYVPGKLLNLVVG

| Compound | Activity [1] | Activity [2] | Ki [3] [nM] | inhibition at 128 µM [4] [%] | Activity [5] | IC50 [6] [nM] | IC50 [7] [nM] | IC50 [8] [nM] |
| --- | --- | --- | --- | --- | --- | --- | --- | --- |
| CC(C)C[C@H](N)C(=O)NS(=O)(=O)OC[C@H]1OC[C@@H](CCCn2cc(-c3ccc(OC(F)(F)F)cc3)nn2)[C@H](O)[C@@H]1O | inactive | inactive | 17.8 | 27.8 | inactive |  |  |  |
| CCCCCc1ccc(-c2cn(CCC[C@@H]3CO[C@H](COS(=O)(=O)NC(=O)[C@@H](N)CC(C)C)[C@@H](O)[C@H]3O)nn2)cc1 | inactive | inactive | 5.51 | 86.1 | inactive | 24700 |  |  |
| CC(C)C[C@H](N)C(=O)NS(=O)(=O)OC[C@H]1OC[C@@H](CCCn2cc(CCc3ccccc3)nn2)[C@H](O)[C@@H]1O | inactive | inactive | 108 | 38.2 | inactive |  |  |  |
| CCCCCCCCc1cn(CCC[C@@H]2CO[C@H](COS(=O)(=O)NC(=O)[C@@H](N)CC(C)C)[C@@H](O)[C@H]2O)nn1 | inactive | inactive | 52.4 | 4.26 | inactive |  |  |  |
| CC(C)C[C@H](N)C(=O)NS(=O)(=O)OC[C@H]1OC[C@@H](CCCn2cc(CN)nn2)[C@H](O)[C@@H]1O | inactive | inactive | 2970 | 9.44 | inactive |  |  |  |
| CC(C)C[C@H](N)C(=O)NS(=O)(=O)OC[C@H]1OC[C@@H](CCCn2cc(-c3cccnc3)nn2)[C@H](O)[C@@H]1O | inactive | inactive | 31.6 | 16.9 | inactive |  |  |  |
| CC(C)C[C@H](N)C(=O)NS(=O)(=O)OC[C@H]1O[C@@H](CCn2nnc(-c3ccccc3)n2)[C@H](O)[C@@H]1O | inactive | inactive | 30.9 | 49.8 | inactive |  |  |  |
| CC(C)C[C@H](N)C(=O)NS(=O)(=O)OC[C@H]1OC[C@@H](CCCn2cc(CCCCO)nn2)[C@H](O)[C@@H]1O | inactive | inactive | 388 | 23.2 | inactive |  |  |  |
| CC(C)C[C@H](N)C(=O)NS(=O)(=O)OC[C@H]1OC[C@@H](CCCn2cc(CNC(=O)c3ccccc3)nn2)[C@H](O)[C@@H]1O | inactive | inactive | 31.3 |  | inactive |  |  |  |
| COc1c(N2C[C@@H]3CCCN[C@@H]3C2)c(F)cc2c(=O)c(C(=O)O)cn(C3CC3)c12 [MOXIFLOXACIN] |  |  |  |  |  | 250 |  |  |
| C[C@H]1c2cccc(O)c2C(=O)C2=C(O)[C@]3(O)C(=O)C(C(N)=O)=C(O)[C@@H](N(C)C)[C@@H]3[C@@H](O)[C@@H]21 [DOXYCYCLINE] |  |  |  |  |  |  | 110 | 730 |
| CC(C)C[C@H](N)C(=O)NS(=O)(=O)OC[C@H]1OC[C@@H](CCCn2cc(CNCc3ccccc3)nn2)[C@H](O)[C@@H]1O | inactive | inactive | 1260 | 12.1 | inactive |  |  |  |
